High-throughput results from PubChem BioAssay.
Glyco luc inh = N-linked glycosylation inhibition | D54 ERlucT glycosylation luciferase reporter, 24 h; percent of 100 nM tunicamycin response | reporter increase, % at 12.5 µM | AID 588692 | actives 0.23% (n = 360,000);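 active = mean luciferase reporter signal, scaled so untreated is 0 and the glycosylation-blocking control 100, at or above a set limit in every replicate; inconclusive = mean reaches the limit but not every replicate does; inactive = mean below the limit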;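 also: luciferase carries N-glycosylation sites so blocking glycosylation raises the light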
NPR2 activator = GC-B (human) receptor activation; activation, % at 10 µM; P20594; actives 0.11% (n = 370,000); HEK293-GC-B cells, CNP EC30, cGMP TR-FRET; 0% at EC30 CNP, 100% saturating CNP;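 active = activation at 10 µM reaching about 35% in either raw or pattern-adjusted values, limit read from the data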
CaV13 FRET inh = Primary screen for inhibitors of IQ motif and Ca2+-dependent inactivation inhibitor domain binding in CACNA1D, Förster resonance energy transfer in living cells, …. HEK cells, CFP/YFP FRET ICDI-IQ, plate reader, 10 min; percent FRET-ratio fall versus neutral wells. inhibition, % at 12.3 µM. actives 0.098% (n = 340,000). AID 743397;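 active = mean replicate inhibition of at least 30% and at least 1% of replicates passing that level; inconclusive = only one of the two criteria is met; inactive = neither criterion is met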
GC-A act = GC-A (human) enzyme activation; HEK293 GC-A cells, cGMP TR-FRET, EC30 ANP; 0% at EC30 ANP, 100% saturating ANP; actives 0.14% (n = 370,000); activation, % at 10 µM; AID 1671463; P16066; in the data active = activation above about 40%
Vif imaging = HIV Vif inhibition | actives 0.35% (n = 340,000) | inhibition, % at 7.49 µM | HEK293T cells, Vif self-association by quenched fluorescence, imaging, 24 h | AID 602346; in the data active = inhibition above about 50%, passing the limit was not always enough; inconclusive = no clear call, values can overlap the other calls; inactive = below about 31%
XiGFP reactiv = activators of X-chromosome reactivation in mouse fibroblasts | XiGFP mouse fibroblasts, % GFP-positive cells imaging, 3 d; cells co-treated with 5-aza-dC sensitizer; scaled so ellipticine positive control = 100% | activation, % at 7.58 µM | actives 0.055% (n = 360,000) | AID 743238;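 active = mean normalized replicate activation at least 10% and every replicate at or above 10%; inconclusive = only one of the two criteria met; inactive = mean below 10% and not all replicates reach 10%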
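System: XiGFP fibroblasts, SV40-immortalized. Medium: DMEM plus 5-aza-dC sensitizer. Doses: single point. Timing: 3 d treatment, 15 min room-temperature fixation. Control set: ellipticine 6 µM.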
A number is an active result; – = inactive; ? = inconclusive; · = not tested or not shown. In the library only some 0.7% were active in any assay of this set; here they are far more common.

SMILES	Glyco luc inh	NPR2 activator	CaV13 FRET inh	GC-A act	Vif imaging	XiGFP reactiv
COc1ccccc1-c1cccc2nccn12	–	–	–	–	66.8	–
COc1cc(NC(=O)C/C(C)=N/NC(=O)Cc2ccc(Cl)cc2)c(OC)cc1Cl	–	–	–	–	72.8	–
COc1ccc2nc(C)cc(Nc3ccc(C)cc3)c2c1	–	–	–	–	–	–
CCCCOc1ccc(C(=O)NCC(=O)OC2CCOC2=O)cc1 (stereo not drawn)	–	–	·	57	–	·
CC(C)CC(=O)Nc1sc2c(c1C#N)CC(C)(C)NC2(C)C	–	–	–	–	55.6	·
COc1ccccc1NS(=O)(=O)c1ccc(C(=O)NCCCN2CCOCC2)cc1	–	–	–	–	89	–
O=C(Cc1ccc(-c2ccccc2)cc1)NCc1ccccc1	?	–	–	–	54	–
O=[N+]([O-])c1nn(-c2ccc(Cl)cc2)n(O)c1=NCc1ccncc1	–	–	–	–	–	–
CC(C)Cc1nc(N2CCN(C(=O)c3ccco3)CC2)c(C#N)c2c1CCCC2	–	118.9	–	–	–	–
CCOc1ccc(S(=O)(=O)N(CCO)CCO)cc1-c1nc2c(C(C)(C)C)nn(C)c2c(=O)[nH]1	–	62.5	–	58.4	–	·
Oc1ccc(/C=N/Nc2ccnc3cc(Cl)ccc23)c(O)c1	–	–	–	–	–	68
CCCS(=O)(=O)c1cnc(C2COc3ccccc3O2)nc1N (stereo not drawn)	–	–	–	–	80	–
COC(=O)c1ccc2nc(-c3ccco3)c(Cc3cccc(F)c3)n2c1	–	42	–	–	·	–
O=C(C[C@H]1CC[C@H]2[C@@H](COC[C@@H](O)CN2S(=O)(=O)c2cccc(Cl)c2)O1)Nc1ccc(-c2ccccc2)cc1	·	·	·	·	·	–
CC(=O)Nc1sc(C)c(C)c1C(=O)OCC(=O)Nc1ccccc1	85	–	–	–	–	–
COCCNC(=O)C[C@@H]1C[C@H]2c3cc(NC(=O)Nc4ccccc4F)ccc3O[C@H]2[C@@H](CO)O1	·	·	·	·	·	–
COc1ncc(-c2cccc3nccn23)c(OC)n1	–	–	–	–	–	–
COc1cccc(C2CC3(CC(C)(C)NC(=S)N3)Oc3cc(O)ccc32)c1 (stereo not drawn)	–	–	–	55.8	–	·
CC(=O)N(C)C[C@@H]1Oc2cc(C#CCC(C)C)ccc2S(=O)(=O)N([C@@H](C)CO)C[C@H]1C	·	·	·	·	·	–
O=C(N/N=C/c1ccc(Br)s1)c1ccc([N+](=O)[O-])cc1	–	–	–	–	–	96.8
O=C(Cc1ccccn1)N[C@@H]1C=C[C@H](CC(=O)N2CCCCC2)O[C@H]1CO	·	·	·	·	·	–
NC(=O)c1c(NC(=O)c2c(F)cccc2F)sc2c1CCN(Cc1ccccc1)C2	–	–	–	–	–	–
Cc1ccc(-c2cc(C(=O)N/N=C/c3ccco3)n[nH]2)s1	–	–	–	–	–	–
O=C(COC(=O)c1c(F)cccc1F)Nc1ccccc1OC(F)F	–	–	–	–	51	–
CCC(C)Nc1nc2c(c(=O)n(C)c(=O)n2C)n1Cc1ccc(Cl)cc1 (stereo not drawn)	–	48	–	42	–	–
SMILES	Glyco luc inh	NPR2 activator	CaV13 FRET inh	GC-A act	Vif imaging	XiGFP reactiv
COc1ccccc1-c1cc(-c2ccc(O)cc2)nc(N)c1C#N	–	–	–	41	–	–
Cc1c(CCCl)c(Cl)n2c(nc3ccccc32)c1C#N	–	–	–	–	61	–
Cc1ccc(S(=O)(=O)N(C)c2ccc(C)c([N+](=O)[O-])c2)cc1	–	–	–	–	–	20.9
CCOc1ccc(NS(=O)(=O)c2ccc(C(=O)N(CC)CC(=O)NCc3cccs3)cc2)cc1	–	–	·	–	–	–
Cc1cccc(Nc2nc3c(c(=O)n(C)c(=O)n3C)n2Cc2ccccc2)c1	–	47	·	53	–	·
Cn1cnc(Sc2ncnc3nc[nH]c23)c1[N+](=O)[O-]	135.8	–	–	–	–	–
CCCC(=O)N1CCC2(CC1)CN(Cc1cccnc1)[C@@H](CO)c1[nH]c3cc(OC)ccc3c12	·	·	·	·	·	–
C[C@H](CO)N1C[C@H](C)[C@@H](CN(C)Cc2ccc(C(=O)Nc3ccccc3N)cc2)Oc2c(NS(=O)(=O)c3cn(C)cn3)cccc2C1=O	·	·	·	·	·	–
Oc1ccc(/C=N/N=C/c2ccc(O)c(O)c2)cc1O	–	–	–	–	72	–
Nc1ccc2[nH]c(=S)[nH]c2c1	–	–	–	–	–	–
Cc1ccc(Cn2c(NCCc3ccccc3)nc3c2c(=O)n(C)c(=O)n3C)cc1	–	–	·	–	–	·
CCCc1cc(C(=O)N/N=C/c2ccc(CC)s2)c2ccccc2n1	–	–	–	–	·	·
CN(C)S(=O)(=O)c1ccc(N2CCCC2)c(C(=O)Nc2nc3ccccc3s2)c1	90	–	–	–	–	–
COc1ccc(C(=O)NCc2nnc(SCC(=O)NO)n2Cc2ccccc2)cc1	40.9	–	–	–	–	–
CCOC(=O)C1=C(O)/C(=C/c2cc(OC)c(O)c(OC)c2)SC1=Nc1ccc(OC)cc1	–	–	–	–	–	14.6
C=CCC(=O)OCCCCCCOc1ccc(C(=O)O)cc1	–	–	–	–	–	·
C[C@H]1CN([C@@H](C)CO)C(=O)Cc2cc(N(C)C)ccc2O[C@@H]1CN(C)C(=O)Nc1ccc(C(F)(F)F)cc1	·	·	·	·	·	–
COC(=O)c1ccc2nc(-c3ccc(F)cc3)c(Cc3cccc(F)c3)n2c1	·	39	–	–	·	–
O=C1C=CC(=O)N1c1ccccc1N1C(=O)C=CC1=O	–	–	–	–	157	–
CCc1sc(NC(=O)c2cc3ccccc3oc2=O)nc1-c1cccs1	–	–	–	–	55.2	–
CCCC(=O)NC(NC(=S)Nc1ccc(N=Nc2ccccc2)cc1)C(Cl)(Cl)Cl (stereo not drawn)	30.3	–	–	–	–	–
Cc1ccsc1C1Nc2ccccc2-c2nc3ccccc3n21 (stereo not drawn)	–	–	–	–	–	30
CO[C@@H]1CN(C)C(=O)c2ccc(NC(=O)C3CC3)cc2OC[C@@H](C)N(C(=O)C2CCCCC2)C[C@H]1C	·	·	·	·	·	–
CCc1ccc2nc3nc(C)cc(C)c3c(N)c2c1	85.1	–	–	–	·	·
O=C1C2C3C=CC(C4CC34)C2C(=O)N1/N=C/c1ccc([N+](=O)[O-])s1 (stereo not drawn)	–	–	–	–	–	–
CC(=O)C1=C(C)NC(SCC(=O)c2cc(Cl)ccc2Cl)=C(C#N)C1c1ccco1 (stereo not drawn)	–	–	–	–	–	·
